Experimental findings from ChEMBL document CHEMBL4184294, “A small group of sulfated benzofurans induces steady-state submaximal inhibition of thrombin” (Bioorg Med Chem Lett, 2018) are described below.

The target of assay [1] is T1, Prothrombin (Homo sapiens, UniProt P00734). As to the kind of experiment: Partial allosteric inhibition of human thrombin at 500 uM using spectrozyme TH as substrate pretreated for 10 mins followed by substrate addition by spectrophotometric method relative to control.
Assay [2] addresses T1, Prothrombin. As to the kind of experiment: Partial allosteric inhibition of human thrombin using spectrozyme TH as substrate pretreated for 10 mins followed by substrate addition by spectrophotometric method. The method in brief:
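Chromogenic substrate hydrolysis by thrombin read spectrophotometrically in 20 mM Tris-HCl pH 7.4 with […], 100 mM NaCl and 0.1% PEG 8000 at 25 °C. Sigmoidal fits gave IC50 and efficacy (ΔY). Errors ±1 S.E.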

Assay [3] has as its target T1, Prothrombin. The experiment in a line: Partial allosteric inhibition of human thrombin at 300 uM using spectrozyme TH as substrate pretreated for 10 mins followed by substrate addition by spectrophotometric method relative to control.

Molecules are shown by their SMILES. pIC50: −log10 of the molar value. Calls of active or inactive are those of the source. The calls are words filed in the database; no cut-off is given here. A value given as a limit tells only on which side of the number the result lay.

As usually defined, the inhibition is the drop in the measured response relative to a control, in per cent. Broadly, the pIC50 is −log10 of the IC50, conventionally taken in molar units. As to `CCOC(=O)c1c(C)oc2cc(OC)c(OCc3cccc(S(=O)(=O)O)c3)cc12`, the inhibition at Prothrombin [1] was over 50%. In addition, at Prothrombin [2], the Efficacy worked out at 101% and the negative logarithm of the IC50 (pIC50) is 3.87.
In the case of `CCOC(=O)c1c(C)oc2cc(OCc3ccccc3)c(OS(=O)(=O)O)cc12`, the inhibition at Prothrombin [1] is over 50%. On Prothrombin [2], the Efficacy turned out to be 72% and the negative-log IC50 (pIC50) was 3.87.
`CCOC(=O)c1c(C)oc2cc(OCc3ccccc3)c(OCc3cccc(S(=O)(=O)O)c3)cc12`: the inhibition on Prothrombin [1] is over 50%. At Prothrombin [2], the pIC50 is under 3.30.
For the compound `CCOC(=O)c1c(COc2cc3c(C(=O)OCCc4ccccc4)c(C)oc3cc2OC)oc2cc(OC)c(OS(=O)(=O)O)cc12`, the inhibition on Prothrombin [3] is over 50%. Besides, on Prothrombin [2], the Efficacy turned out to be 58% and the pIC50 is 5.49.
Turning to `CCOC(=O)c1c(C)oc2cc(OCc3cccc(OCOC)c3)c(OS(=O)(=O)O)cc12`, on Prothrombin [1], the inhibition was over 50%. In addition, on Prothrombin [2], the Efficacy came out at 75.9% and the pIC50 was 3.64.
Take `CCOC(=O)c1c(C)oc2cc(OC)c(OCc3oc4cc(OCC5CCCCC5)c(OS(=O)(=O)O)cc4c3C(=O)OCC)cc12`: on Prothrombin [3], the inhibition is over 50%. Further, on Prothrombin [2], the Efficacy stood at 77% and the negative-log IC50 (pIC50) is 5.42.
The matching figures for `CCCOC(=O)c1c(COc2cc3c(C(=O)OCc4ccccc4)c(C)oc3cc2OC)oc2cc(OC)c(OS(=O)(=O)O)cc12`: over 50%, 68% and 5.31.
For `CCOC(=O)c1c(C)oc2cc(OCc3ccccc3)c(OCc3oc4cc(OC)c(OS(=O)(=O)O)cc4c3C(=O)OCCOS(=O)(=O)O)cc12`, in that order: over 50%, 74% and 4.85.
As for `CCOC(=O)c1c(C)oc2cc(OCc3cccc(OCOC)c3)c(OCc3oc4cc(OC)c(OS(=O)(=O)O)cc4c3C(=O)OCC)cc12`, the inhibition at Prothrombin [3] was over 50%. In addition, on Prothrombin [2], the Efficacy was determined as 59% and the pIC50 was 5.40.
As for `CCOC(=O)c1c(C)oc2cc(OCc3cccc(OC(C)C)c3)c(OCc3oc4cc(OC)c(OS(=O)(=O)O)cc4c3C(=O)OCC)cc12`, at Prothrombin [3], the inhibition was over 50%. In addition, on Prothrombin [2], the Efficacy amounted to 57% and the negative logarithm of the IC50 (pIC50) is 5.59.
Turning to `CCOC(=O)c1c(COc2cc3c(C(=O)OCc4ccc(OCOC)cc4)c(C)oc3cc2OC)oc2cc(OC)c(OS(=O)(=O)O)cc12`, the inhibition on Prothrombin [3] is over 50%. At Prothrombin [2], the Efficacy came to 66% and the negative-log IC50 (pIC50) was 5.59.
For the compound `CCOC(=O)c1c(C)oc2cc(OS(=O)(=O)O)c(OCc3oc4cc(OC)c(OS(=O)(=O)O)cc4c3C(=O)OCC)cc12`, at Prothrombin [3], the inhibition result was “inactive”. For the same compound, the pIC50 at Prothrombin [2] was under 3.52.
With `CCOC(=O)c1c(C)oc2cc(OCc3ccccc3)c(OCc3oc4cc(OC)c(OS(=O)(=O)O)cc4c3C(=O)OCC)cc12`, the inhibition at Prothrombin [3] was over 50%. Further, on Prothrombin [2], the Efficacy is 57% and the pIC50 was 5.70.
On to `CCOC(=O)c1c(C)oc2cc(Oc3cccc(OS(=O)(=O)O)c3)c(OCc3oc4cc(OC)c(OS(=O)(=O)O)cc4c3C(=O)OCC)cc12`, for which the inhibition entry on Prothrombin [3] was “inactive”. Moreover, the negative logarithm of the IC50 (pIC50) at Prothrombin [2] was under 3.52.
With `CCOC(=O)c1c(C)oc2cc(OCc3ccc(OCOC)cc3)c(OCc3oc4cc(OC)c(OS(=O)(=O)O)cc4c3C(=O)OCC)cc12`, on Prothrombin [3], the inhibition was over 50%. On Prothrombin [2], the Efficacy stood at 61% and the negative-log IC50 (pIC50) was 5.48.
For `CCOC(=O)c1c(C)oc2cc(OCC3CCCCC3)c(OCc3oc4cc(OCC5CCCCC5)c(OS(=O)(=O)O)cc4c3C(=O)OCC)cc12`, in that order: over 50%, 93% and 5.06.
For `CCOC(=O)c1c(C)oc2cc(OCC3CCCCC3)c(OCc3oc4cc(OC)c(OS(=O)(=O)O)cc4c3C(=O)OCC)cc12`, in that order: over 50%, 63% and 5.59.
For `CCOC(=O)c1c(C)oc2cc(OCc3ccc(OC(C)C)cc3)c(OCc3oc4cc(OC)c(OS(=O)(=O)O)cc4c3C(=O)OCC)cc12`, in that order: over 50%, 74% and 5.64.
